The values below come from paper PMC4682886 (ChemMedChem, 2015).

The test system of data set [1] is C. albicans susceptible strain HLY4123. Description: Dose-response curves of test compounds against C. albicans with fluconazole. It is filed as cell-based. The note with it: strain HLY4123, in the presence of fluconazole (0.25 μg/mL); mean ± SD of three independent experiments.
In the next data set the test system is NIH 3T3 cells. Description: Cytotoxicity against NIH 3T3 cells. It is filed as cell-based. The conditions noted are these: concentrations up to 1.5 mM. In outline:
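Test compound applied to NIH 3T3 cells at concentrations up to 1.5 mM. Values are arithmetic means ± SD of three independent experiments.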

Data set [2] concerns resistant clinical isolates of C. albicans. It is filed as cell-based. The conditions noted are these: for Growth (OD600) +Cpd 31 +Fluc: compound 31 3 μM + fluconazole 64 μg/mL; for Growth (OD600) +Cpd 31 +Fluc / Growth (OD600) +Fluc: 16 h in SC at 30°C; for Growth (OD600) +Fluc: fluconazole 64 μg/mL alone.
Data set [3] deals with C. albicans strain HLY4123 and fluconazole-resistant clinical isolates 26 and 45. Description: microbe, parasite or virus in culture. The note with it: for MICcpd (MIC90): compound 31 alone; for FICI: compound 31 and fluconazole; for MICcpd(+Flc) (MIC90): compound 31 in combination with fluconazole; for MIC90: Candida albicans. Format: cell-based.
In data set [4] the test system is resistant clinical isolates of C. albicans. On the set-up: unit not given beside the values. The conditions noted are these: ref [69], cited from earlier work.
Data set [5] addresses C. albicans sterol α-demethylase (a.k.a. Erg11 or CYP51). The note with it: ref [71],[72]; cited from earlier work.
For data set [6] the following is noted: in the presence of fluconazole; lowest value; ref [45]; cited from earlier work.

≈ marks a conversion by molar mass, not a printed value. Read-outs that look alike come from different tables or passages of the source.

Consider `Cc1c(Cl)ccc2c1NC(=O)[C@]21N[C@H](Cc2ccccc2)[C@@H]2C(=O)N(c3ccc(F)cc3)C(=O)[C@@H]21` (racemic) [Compound 1, (±)-(3R,3′R,3a′R,6a′S)-3′-benzyl-6-chloro-5′-(4-fluorophenyl)-7-methyl-2′,3′,3a′,6a′-tetrahydro-4′H-spiro[indoline-3,1′-pyrrolo[3,4-c]pyrrole]-2,4′,6′(5′H)-trione], for which, in data set [1], the EC50 was 11 ± 4 nM. The cytotoxicity entry in the data set on NIH 3T3 cells is “only weak cytotoxicity”.
Consider `Cc1c(Cl)ccc2c1NC(=O)[C@@]21[C@H]2C(=O)N(c3ccccc3)C(=O)[C@H]2[C@H]2CN(C(=O)OCc3ccccc3)CCN21` (racemic) [Compound 31, (±)-benzyl (3R,3a′R,3b′S,9a′S)-6-chloro-7-methyl-1′,2,3′-trioxo-2′-phenyl-2′,3′,3a′,3b′,4′,6′,7′,9a′-octahydrospiro[indoline-3,9′-pyrrolo[3′,4′:3,4]pyrrolo[1,2-a]pyrazine]-5′(1′H)-carboxylate], for which the EC50 was not below 2 nM in data set [2] (enhancing the effect of fluconazole against some resistant strains, lowest value); 16 ± 0.002 nM in data set [2] (read-out: Potency +Cpd 31 EC50, isolate 45, fluconazole 64 μg/mL, mean ± SD of three experiments); 0.3 ± 0.01 nM in data set [1]. The “Growth (OD600) +Cpd 31 +Fluc” value in data set [2] (isolate 17) amounted to 0.76 OD600; in data set [2] (isolate 23), 0.60 OD600; in data set [2] (isolate 26) it was 0.83 OD600; in data set [2] (isolate 33), 0.88 OD600; in data set [2] (isolate 36), 1.07 OD600; in data set [2] (isolate 45), 1.03 OD600. Also, the “MICcpd (MIC90)” value in data set [3] (isolate 26) was more than 30 µM; in data set [3] (isolate 45), more than 30 µM; in data set [3] (strain HLY4123) it was more than 300 µM. In addition, the values for the FICI in data set [3] (isolate 26), in data set [3] (isolate 45) and in data set [3] (strain HLY4123) were 0.14, 0.13 and 0.25, respectively. Further, the figures for the “MICcpd(+Flc) (MIC90)” value in data set [3] (isolate 26), in data set [3] (isolate 45) and in data set [3] (strain HLY4123) were 0.3 µM, 0.03 µM and 0.03 µM, respectively. For the same molecule, the FIC index result in data set [3] (with fluconazole, in all of the strains tested (susceptible and resistant)) is listed as “below 0.5”. Further, in data set [3] (without fluconazole, at the solubility limit), the “toxicity of compound alone against the strains” value is reported as “did not have measurable toxicity”. Further, the cytotoxicity entry in the data set with NIH 3T3 cells (listed as Synazo-1) was “low toxicity”.
Consider `OC(Cn1cncn1)(Cn1cncn1)c1ccc(F)cc1F` [Fluconazole, fluconazole, reference compound], for which the “Growth (OD600) +Fluc” value is given as 3.96 OD600 in data set [2] (isolate 17); 6.77 OD600 in data set [2] (isolate 23); 6.44 OD600 in data set [2] (isolate 26); 7.38 OD600 in data set [2] (isolate 33); 5.08 OD600 in data set [2] (isolate 36); 9.17 OD600 in data set [2] (isolate 45). Moreover, the MICFlc in data set [4] (isolate 17) is recorded as 32; in data set [4] (isolate 23), 32; in data set [4] (isolate 26) it was 32; in data set [4] (isolate 33), 64; in data set [4] (isolate 36), 64; in data set [4] (isolate 45) it was 128. The MIC90 in data set [3] (read-out: MIC90 for fluconazole, susceptible strain, synazo-1 present at 300 nM) worked out at 0.125 µM (≈ 0.0383 µg/mL); in data set [3] (read-out: MICFlc (MIC90), isolate 26, fluconazole alone), 836 µM (≈ 256 µg/mL); in data set [3] (read-out: MICFlc (MIC90), isolate 45, fluconazole alone), 836 µM (≈ 256 µg/mL); in data set [3] (read-out: MICFlc (MIC90), strain HLY4123, fluconazole alone), 0.5 µM (≈ 0.153 µg/mL). Moreover, the Ki in data set [5] was 30 nM.
Turning to `CN[C@H]1CC[C@@H](c2ccc(Cl)c(Cl)c2)c2ccccc21` [sertraline], the MIC in data set [6] is not below 0.5 µg/mL.

As a reminder, the EC50 is the midpoint of the concentration-response curve. For orientation: Ki means a measure of affinity in units of concentration, obtained from inhibition or displacement. As a reminder, the MIC is the lowest concentration that inhibits growth of the organism.
